“And” between values parts separate entries of the source, which are not always exact repeats. Equal entries are not always repeated. The source made the active and inactive calls. No cut-off for these calls is given here.
How the values were obtained:
[1] = Binding affinity to lysine in aqueous solution assessed as association constant at 1 mM by isothermal titration calorimetry
Outline: (§1)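 ITC at 298 K: sample cell filled with one partner at 1 mM, titrant at 15 mM in syringe, computer-automated injections. Blank titrations into plain solvent subtracted to remove heats of dilution. Data fitted to a 1:1 (one-site) binding model to give K, ΔH and ΔS.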

[2] = biological target: T1, Alpha-crystallin A chain (Homo sapiens) (UniProt P02489); experiment: Binding affinity to alphaA (66 to 80 residues) crystallin peptide in aqueous solution assessed as gibbs free energy change at 1 mM by isothermal titration calorimetry; outline: as §1
T1 sequence (whole entry): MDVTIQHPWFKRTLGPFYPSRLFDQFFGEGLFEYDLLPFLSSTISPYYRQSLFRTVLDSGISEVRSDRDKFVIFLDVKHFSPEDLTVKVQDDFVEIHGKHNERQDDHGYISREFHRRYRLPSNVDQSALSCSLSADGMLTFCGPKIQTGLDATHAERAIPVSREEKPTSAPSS

[3] = Binding affinity to histidine in aqueous solution assessed as gibbs free energy change at 1 mM by isothermal titration calorimetry; outline: as §1
[4] = Binding affinity to histidine in deuterium oxide solution assessed as change in complexation induced chemical shift at 2 mM by 1H NMR analysis
[5] = biological target: T1, Alpha-crystallin A chain (Homo sapiens); experiment: Inhibition of alphaA (66 to 80 residues) crystallin peptide aggregation assessed decrease in large fibrillar aggregation at 1:1 peptide to ligand ratio incubated for 7 days by transmission electron microscopy; settings: time 7.0 day
Outline: (§2)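 Peptide incubated with receptor at 1:1 or 5:1 ratio for 7 days at 37 °C. A 10 μL aliquot taken on day 7 was loaded onto Formvar-carbon coated 200 mesh nickel grids and allowed to absorb for 2 h. Grids were washed three times with deionized water and blotted dry. Peptide-alone control; duplicate grids per sample; imaged by TEM.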

[6] = biological target: T1, Alpha-crystallin A chain (Homo sapiens); experiment: Binding affinity to alphaA (66 to 80 residues) crystallin peptide in aqueous solution assessed as change in enthalpy at 1 mM by isothermal titration calorimetry; outline: as §1
[7] = Binding affinity to histidine in aqueous solution assessed as change in enthalpy at 1 mM by isothermal titration calorimetry; outline: as §1
[8] = biological target: T1, Alpha-crystallin A chain (Homo sapiens); experiment: Inhibition of alphaA (66 to 80 residues) crystallin peptide aggregation at peptide to ligand ratio of 0.2 to 5:1 incubated for 7 days by fluorescence aggregation assay; settings: time 7.0 day
Outline: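 5360 μM peptide in 10 mM Tris was mixed with receptor at 0.2:1 to 10:1 receptor:peptide ratios and incubated 7 days at 37 °C. Proteostat dye was added (1 μL per 10 μL sample) with positive/negative dye controls. Fluorescence was read at 25 °C. Triplicates; percent inhibition plotted vs log[concentration] to derive IC50.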

[9] = Binding affinity to lysine in deuterium oxide solution assessed as change in complexation induced chemical shift at 2 mM by 1H NMR analysis
[10] = biological target: T1, Alpha-crystallin A chain (Homo sapiens); experiment: Binding affinity to alphaA (66 to 80 residues) crystallin peptide in aqueous solution assessed as change in entropy at 1 mM by isothermal titration calorimetry; outline: as §1
[11] = Binding affinity to arginine in deuterium oxide solution assessed as change in complexation induced chemical shift at 2 mM by 1H NMR analysis
[12] = Binding affinity to arginine in aqueous solution assessed as gibbs free energy change at 1 mM by isothermal titration calorimetry; outline: as §1
[13] = biological target: T1, Alpha-crystallin A chain (Homo sapiens); experiment: Binding affinity to alphaA (66 to 80 residues) crystallin peptide in aqueous solution assessed as association constant at 1 mM by isothermal titration calorimetry; outline: as §1
[14] = Binding affinity to histidine in aqueous solution assessed as association constant at 1 mM by isothermal titration calorimetry; outline: as §1
[15] = Binding affinity to aspartic acid in deuterium oxide solution assessed as change in complexation induced chemical shift at 2 mM by 1H NMR analysis
[16] = Binding affinity to histidine in aqueous solution assessed as change in entropy at 1 mM by isothermal titration calorimetry
Outline: (§3)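 ITC at 298 K. The sample cell holds one partner at 1 mM and the syringe holds titrant at 15 mM, added by automated injections. Titrations were run in water and in 10 mM Tris buffer pH 7.4. Blank titrations into plain solvent were subtracted to correct for heats of dilution. The data were fitted to a 1:1 (one-site) binding model to give K, ΔH and ΔS.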

[17] = Binding affinity to arginine in aqueous solution assessed as association constant at 1 mM by isothermal titration calorimetry; outline: as §1
[18] = Binding affinity to arginine in aqueous solution assessed as change in entropy at 1 mM by isothermal titration calorimetry; outline: as §3
[19] = biological target: T1, Alpha-crystallin A chain (Homo sapiens); experiment: Inhibition of alphaA (66 to 80 residues) crystallin peptide aggregation assessed as decrease in peptide-receptor complex and measured upto 2 hrs by ESI-MS analysis
Outline: (§4)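 Peptide and host (10 mM aqueous stocks) were mixed in equal parts to 5 mM each. Mixtures were diluted in ESI buffer (50% methanol, 49% water, 1% acetic acid) and analysed by positive-mode ESI-MS, either within 2 h of mixing or after incubation for 72+ h at 37 °C followed by 100-fold dilution.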

[20] = Binding affinity to lysine in aqueous solution assessed as gibbs free energy change at 1 mM by isothermal titration calorimetry; outline: as §1
[21] = biological target: T1, Alpha-crystallin A chain (Homo sapiens); experiment: Inhibition of alphaA (66 to 80 residues) crystallin peptide aggregation assessed as amorphous small protein aggregates at 1:1 peptide to ligand ratio incubated for 7 days by transmission electron microscopy; settings: time 7.0 day; outline: as §2
[22] = biological target: T1, Alpha-crystallin A chain (Homo sapiens); experiment: Inhibition of alphaA (66 to 80 residues) crystallin peptide aggregation assessed as decrease in peptide-receptor complex and measured after 72 hrs by ESI-MS analysis; outline: as §4
[23] = Binding affinity to arginine in aqueous solution assessed as change in enthalpy at 1 mM by isothermal titration calorimetry; outline: as §1
[24] = biological target: T1, Alpha-crystallin A chain (Homo sapiens); experiment: Inhibition of alphaA (66 to 80 residues) crystallin peptide aggregation assessed as decrease in average diameter size distribution at 1:1 peptide to ligand ratio incubated for 7 days by dynamic light scattering (Rvb=12000+/-1500 nm); settings: time 7.0 day
[25] = Binding affinity to lysine in aqueous solution assessed as change in entropy at 1 mM by isothermal titration calorimetry; outline: as §3
[26] = Binding affinity to lysine in aqueous solution assessed as change in enthalpy at 1 mM by isothermal titration calorimetry; outline: as §1
[27] = Binding affinity to aspartic acid in aqueous solution assessed as change in enthalpy at 1 mM by isothermal titration calorimetry; outline: as §1
[28] = Binding affinity to aspartic acid in aqueous solution assessed as gibbs free energy change at 1 mM by isothermal titration calorimetry; outline: as §1
[29] = Binding affinity to aspartic acid in aqueous solution assessed as change in entropy at 1 mM by isothermal titration calorimetry; outline: as §3
[30] = Binding affinity to aspartic acid in aqueous solution assessed as association constant at 1 mM by isothermal titration calorimetry; outline: as §1

**Q.** Which results are given for `CCCc1cc(C(CC)c2cc(C(CC)c3cc(C(CC)c4ccc(O)c(CS(=O)(=O)O)c4O)c(O)c(CS(=O)(=O)O)c3O)c(O)c(CS(=O)(=O)O)c2O)c(O)c(CS(=O)(=O)O)c1O` (centres undefined)?
**A.** Ka [1]: 5.89 10^3/M; deltaG [2]: -8.37 kcal/mol; deltaG [3]: -9.5 kcal/mol and -9.51 kcal/mol; Activity [4]: inactive; inhibition [5]: Active; deltaH [6]: -8.28 kcal/mol; deltaH [7]: -2.59 kcal/mol; inhibition [8]: Dose-Dependent Effect; Activity [9]: Active; TdeltaS [10]: 0.092 kcal/mol; Activity [11]: Active; deltaG [12]: -5.27 kcal/mol and -5.28 kcal/mol; Ka [13]: 1360 10^3/M; Ka [14]: 2.94 10^3/M; Activity [15]: inactive; TdeltaS [16]: 6.91 kcal/mol; Ka [17]: 7.27 10^3/M; TdeltaS [18]: -10.4 kcal/mol; inhibition [19]: inactive; deltaG [20]: -5.62 kcal/mol; inhibition [21]: Active; inhibition [22]: inactive; deltaH [23]: -15.7 kcal/mol; Activity [24]: 1920 nm; TdeltaS [25]: -6.45 kcal/mol; deltaH [26]: -12.1 kcal/mol

**Q.** With `O=S(=O)(O)CCCc1cc(C(CCS(=O)(=O)O)c2cc(C(CCS(=O)(=O)O)c3cc(C(CCS(=O)(=O)O)c4ccc(O)cc4O)c(O)cc3O)c(O)cc2O)c(O)cc1O` (centres undefined) as the compound, how does the Ka [1] read?
**A.** Its Ka is 4.45 10^3/M.

**Q.** What about the deltaG [2] of the same compound?
**A.** The deltaG was -7.61 kcal/mol and -7.6 kcal/mol.

**Q.** What about the deltaG [3] of the same compound?
**A.** Its deltaG is -4.8 kcal/mol.

**Q.** What about the Activity [4] of the same compound?
**A.** The Activity was “inactive”.

**Q.** What about the inhibition [5] of the same compound?
**A.** Its inhibition is “Active”.

**Q.** And the deltaH [6]?
**A.** The deltaH was -3.23 kcal/mol.

**Q.** And the deltaH [7]?
**A.** The deltaH was -1.05 kcal/mol.

**Q.** And the inhibition [8]?
**A.** Its inhibition is “Dose-Dependent Effect”.

**Q.** And the Activity [9]?
**A.** Its Activity is “Active”.

**Q.** What about the TdeltaS [10] of the same compound?
**A.** The TdeltaS was 4.38 kcal/mol.

**Q.** What about the Activity [11] of the same compound?
**A.** Its Activity is “Active”.

**Q.** And the deltaG [12]?
**A.** The deltaG was -4.9 kcal/mol.

**Q.** What about the Ka [13] of the same compound?
**A.** The Ka was 380 10^3/M.

**Q.** And the Ka [14]?
**A.** The Ka was 3.44 10^3/M.

**Q.** And the Activity [15]?
**A.** The Activity was “inactive”.

**Q.** What about the TdeltaS [16] of the same compound?
**A.** Its TdeltaS is 3.75 kcal/mol.

**Q.** What about the Ka [17] of the same compound?
**A.** The Ka was 3.64 10^3/M.

**Q.** What about the TdeltaS [18] of the same compound?
**A.** Its TdeltaS is -10.2 kcal/mol.

**Q.** What about the inhibition [19] of the same compound?
**A.** The inhibition was “inactive”.

**Q.** What about the deltaG [20] of the same compound?
**A.** Its deltaG is -4.98 kcal/mol and -4.97 kcal/mol.

**Q.** What about the inhibition [21] of the same compound?
**A.** Its inhibition is “Active”.

**Q.** What about the inhibition [22] of the same compound?
**A.** The inhibition was “inactive”.

**Q.** And the deltaH [23]?
**A.** The deltaH was -15.2 kcal/mol.

**Q.** What about the Activity [24] of the same compound?
**A.** Its Activity is 3740 nm.

**Q.** What about the TdeltaS [25] of the same compound?
**A.** The TdeltaS was -1.76 kcal/mol.

**Q.** What about the deltaH [26] of the same compound?
**A.** The deltaH was -6.74 kcal/mol.

**Q.** With `OCCCCc1cc(C(CCCO)c2cc(C(CCCO)c3cc(C(CCCO)c4ccc(O)c(CNCc5ccccc5)c4O)c(O)c(CNCc4ccccc4)c3O)c(O)c(CNCc3ccccc3)c2O)c(O)c(CNCc2ccccc2)c1O` (centres undefined) as the compound, how does the deltaH [27] read?
**A.** Its deltaH is -1 kcal/mol.

**Q.** And the deltaG [2]?
**A.** Its deltaG is -4.59 kcal/mol.

**Q.** And the deltaG [28]?
**A.** The deltaG was -3.9 kcal/mol.

**Q.** What about the deltaG [3] of the same compound?
**A.** Its deltaG is -5.69 kcal/mol.

**Q.** And the Activity [4]?
**A.** The Activity was “Active”.

**Q.** What about the inhibition [5] of the same compound?
**A.** Its inhibition is “Active”.

**Q.** What about the deltaH [6] of the same compound?
**A.** The deltaH was 4.89 kcal/mol.

**Q.** And the deltaH [7]?
**A.** The deltaH was -7.53 kcal/mol.

**Q.** What about the inhibition [8] of the same compound?
**A.** The inhibition was “Dose-Dependent Effect”.

**Q.** What about the Activity [9] of the same compound?
**A.** Its Activity is “Active”.

**Q.** What about the TdeltaS [10] of the same compound?
**A.** Its TdeltaS is 9.48 kcal/mol.

**Q.** And the Activity [11]?
**A.** The Activity was “Active”.

**Q.** And the Ka [13]?
**A.** The Ka was 2.4 10^3/M.

**Q.** What about the Ka [14] of the same compound?
**A.** The Ka was 14.9 10^3/M.

**Q.** What about the Activity [15] of the same compound?
**A.** The Activity was “Active”.

**Q.** What about the TdeltaS [29] of the same compound?
**A.** Its TdeltaS is 2.9 kcal/mol.

**Q.** What about the TdeltaS [16] of the same compound?
**A.** The TdeltaS was -1.84 kcal/mol.

**Q.** What about the inhibition [19] of the same compound?
**A.** Its inhibition is “Active”.

**Q.** What about the Ka [30] of the same compound?
**A.** Its Ka is 7.3 10^3/M.

**Q.** What about the inhibition [21] of the same compound?
**A.** The inhibition was “Active”.

**Q.** What about the inhibition [22] of the same compound?
**A.** The inhibition was “Active”.

**Q.** And the Activity [24]?
**A.** Its Activity is 202 nm.

Reference: ChEMBL document CHEMBL5223067, “Functionalized resorcinarenes effectively disrupt the aggregation of αA66-80 crystallin peptide related to cataracts” (RSC Med Chem, 2021)
